# What was measured:
# E. coli RNAP TEC [1] = biological target: T1, E. coli RNAP TEC (Escherichia coli, UniProt P0A8T7+P0A8V2); assay: Time-resolved nucleotide addition; type: biochemical; details: i − 7 6-MI TECs; 200 µM NTP, 25°C
# TEC = details: absence of the next incoming substrate NTP; cited from earlier work
# E. coli RNAP TEC [2] = biological target: T1, E. coli RNAP TEC; assay: PPi release, coupled PPase / MDCC-PBP stopped-flow assay; type: biochemical
# [3] = biological target: TEC assembled using β′H936A RNAP (Escherichia coli, UniProt P0A8T7+P0A8V2, H936A); assay: Equilibrium TGT titration of extended TECs, β′H936A RNAP; type: binding; details: β′His936 substituted with alanine
# In short: (§1)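 E. coli RNAP TECs (template strand limiting at 1 µM) on a synthetic scaffold, with 6-MI or 2-AP in the template or 2-AP added at the RNA 3′ end. Extended 10 min at 25°C in TB10 (pH 7.5) with 5 µM substrate and 0.2 nM yeast PPase. TGT added afterwards, 5 min more. Emission peaks: 6-MI 420 nm (ex 340), 2-AP 375 nm (ex 330). KTGT from a dissociation-equilibrium fit; errors are SD of best-fit estimates.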
# ΔTL RNAP TEC = assay: Equilibrium TGT titration of extended TECs, ΔTL RNAP; type: binding, Escherichia coli; details: AMP-extended TEC, TL domain replaced by a two-alanine linker
# In short: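 Two-alanine-linker ΔTL RNAP TECs (template strand limiting at 1 µM) with a base-analog fluorophore in the template. Extended 1.5 h at 25°C in TB10 (pH 7.5) with 5 µM substrate and 0.2 nM yeast PPase. TGT added post-catalytically for 5 min more. Fluorescence taken at the emission peak: 6-MI 420 nm (ex 340) or 2-AP 375 nm (ex 330). Titration fitted to dissociation-equilibrium equations.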
# RNAP = details: cited from earlier work
# [4] = biological target: TEC assembled using β′R933A RNAP (Escherichia coli, UniProt P0A8T7+P0A8V2, R933A); assay: Equilibrium TGT titration of extended TECs, β′R933A RNAP; type: binding; details: β′Arg933 substituted with alanine
# In short: as §1
# [5] = biological target: TEC assembled with wild-type E. coli RNAP (Escherichia coli, UniProt P0A8T7+P0A8V2); assay: Equilibrium TGT titration of extended TECs, fluorescence of base analogs; type: binding
# In short: as §1
# [6] = biological target: TEC assembled using β′M932A RNAP (Escherichia coli, UniProt P0A8T7+P0A8V2, M932A); assay: Equilibrium TGT titration of extended TECs, β′M932A RNAP; type: binding
# In short: as §1
# β′N458D TEC = β′N458D TEC (Escherichia coli, UniProt P0A8T7+P0A8V2, N458D); assay: Equilibrium TGT titration of extended TECs, β′N458D RNAP; type: binding; details: AMP-extended β′N458D TEC
# In short: as §1
# E. coli RNAP TEC [7] = biological target: T1, E. coli RNAP TEC; type: biochemical; details: time-resolved, saturating TGT (5 µM)
# [8] = biological target: GMP-extended TEC (TEC17), E. coli RNAP (Escherichia coli, UniProt P0A8T7+P0A8V2); type: binding
compound,measurement,setting,value
O=c1ccn([C@@H]2O[C@H](COP(=O)(O)O)[C@@H](O)[C@H]2O)c(=O)[nH]1 [UMP],"nucleotide addition, half-life",E. coli RNAP TEC [1],~0.02 s
Nc1ccn([C@@H]2O[C@H](COP(=O)(O)O)[C@@H](O)[C@H]2O)c(=O)n1 [CMP],"nucleotide addition, half-life",E. coli RNAP TEC [1],~0.008 s
"O=P(O)(O)OP(=O)(O)O [PPi, pyrophosphate]",rate of PPi release from the TEC,TEC,2.9 s⁻¹
same,PPi to MDCC-PBP·Pi conversion rate,E. coli RNAP TEC [2]; 10 µM PPase,120 s⁻¹
same,rate of PPi release from the TEC,"E. coli RNAP TEC [2]; same TEC as Johnson et al., PPase-MDCC-PBP method",120 s⁻¹
Nc1ncnc2c1ncn2[C@@H]1O[C@H](COP(=O)(O)O)[C@@H](O)[C@H]1O [AMP],"nucleotide addition, half-life",E. coli RNAP TEC [1],~0.02 s
"CC(=O)O[C@@H]1[C@H](N)[C@@H](OP(=O)(O)O)[C@@]2(C(=O)O)CS[C@@](O)(C(N)=O)[C@@H]1O2 [TGT, tagetitoxin]",increase in KTGT relative to wild-type,[3],> 7 fold
same,response of TEC to TGT action,ΔTL RNAP TEC,completely resistant
same,effect on pyrophosphorolysis,RNAP,strongly inhibit
same,increase in KTGT relative to wild-type,[4],> 7 fold
same,quenching of the fluorescence of 3′ RNA 2-AP by TGT,"[5]; 2-AP ribonucleoside monophosphate-extended TEC, wild-type",2 fold
same,increase of apparent TGT binding constant relative to rNMP-extended TECs,[5]; TECs lacking a 2′-OH group at the RNA 3′ end,~10 fold
same,increase in KTGT relative to rNMP-extended TECs,[5]; TECs lacking a 3′ OH group at the RNA 3′ end,approximately 5 fold
same,effect on translocation state of extended TECs,[5]; TGT added post-catalytically,quantitatively moves extended TECs into the pre-translocated state
same,quenching of the fluorescence of 3′ RNA 2-AP by TGT,[6]; 2-AP ribonucleoside monophosphate-extended β′M932A TEC,did not quench
same,apparent KTGT relative to wild-type TEC,"[6]; β′M932A TEC, higher",5 fold
same,move into the pre-translocated state at saturating TGT concentrations,β′N458D TEC,≤ 20%
same,effect on forward translocation,E. coli RNAP TEC [7],does not affect the rate of forward translocation
Nc1nc2c(ncn2[C@@H]2O[C@H](COP(=O)(O)O)[C@@H](O)[C@H]2O)c(=O)[nH]1 [GMP],"nucleotide addition, half-life",E. coli RNAP TEC [1],~0.02 s
"Nc1ccn([C@@H]2O[C@H](COP(=O)(O)CP(=O)(O)OP(=O)(O)O)[C@@H](O)[C@H]2O)c(=O)n1 [CMPcPP, cytidine-5′-[(α,β)-methyleno]triphosphate]",decrease in fluorescence upon CMPcPP binding to the TEC,[8],~15%
same,effect on fluorescence in the absence of TGT,[8],failed to increase fluorescence
same,effect on TGT action,[8]; templated CMPcPP,able to counter the effect of TGT

# Reference: PMC3424550 (Nucleic Acids Research, 2012)
